The target of test [1] is T1, Bcl-2-like protein 1 (Homo sapiens, UniProt Q07817). In words: Binding affinity to Bcl-XL by fluorescence polarization assay.
For test [2], the target named is Apoptosis regulator Bcl-2 (Homo sapiens, UniProt P10415). Description: Binding affinity to Bcl2 by fluorescence polarization assay. On the technique in general: Fluorescence polarisation rises when a labelled molecule tumbles more slowly, as on binding a larger partner.
For test [3], the target named is T1, Bcl-2-like protein 1. Description: Binding affinity to Bcl-XL in 1% human serum by fluorescence polarization assay.
For the next test, the target named is T2, Bcl-2-like protein 2 (Homo sapiens, UniProt Q92843).
T2 sequence (Q92843 whole entry): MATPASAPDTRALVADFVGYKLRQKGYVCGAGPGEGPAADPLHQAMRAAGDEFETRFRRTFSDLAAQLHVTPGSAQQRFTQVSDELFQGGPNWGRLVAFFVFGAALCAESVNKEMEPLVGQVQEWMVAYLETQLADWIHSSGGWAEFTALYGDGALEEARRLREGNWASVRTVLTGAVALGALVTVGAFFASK
In words: Binding affinity to Bclw.

The test system of test [4] is A549. In words: Antiproliferative activity against human A549 lung carcinoma cell xenograft tumor model in scid mice in presence of paclitaxel at MTD. The test is classed as functional. The gist of the method: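 A549 cells (5 × 10⁶ in 50% Matrigel) inoculated subcutaneously into flank; groups of equal tumor size (N = 10) assigned at ~250 mm³ (day 15). Dosing ip: agent 75 mg/kg/day days 16-36 in 5% Tween 80/20% PEG/75% 0.1 M NaPO₄ pH ~4.0; paclitaxel 30 mg/kg/day days 16, 20, 24. Calipers twice weekly, V = L × W²; %ILS as median time to 1 cm³.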
A general note: Xenograft models place foreign cells or tissue in a host animal.

Test [5] addresses T1, Bcl-2-like protein 1. Description: Activity towards mouse FL5.12 cell line transfected with Bcl-XL in presence of 3% fetal bovine serum. In kind it is functional. Summed up:
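Bcl-XL-transfected murine FL5.12 (IL-3 dependent) grown in RPMI with 10% FBS and WEHI-3B conditioned medium as the IL-3 source. Switched to IL-3-depleted, FBS-free medium for 2 days. Then placed in gelatin assay medium (3.4 mg/mL bovine gelatin) or 3% FBS assay medium. Serial compound dilutions added for 24 h. Viability read by MTS or CellTiter-Glo; duplicate values per determination; EC50.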

In test [6] the target is Induced myeloid leukemia cell differentiation protein Mcl-1 (Homo sapiens, UniProt Q07820). In words: Binding affinity to Mcl1.
Induced myeloid leukemia cell differentiation protein Mcl-1, sequence (Q07820 whole entry): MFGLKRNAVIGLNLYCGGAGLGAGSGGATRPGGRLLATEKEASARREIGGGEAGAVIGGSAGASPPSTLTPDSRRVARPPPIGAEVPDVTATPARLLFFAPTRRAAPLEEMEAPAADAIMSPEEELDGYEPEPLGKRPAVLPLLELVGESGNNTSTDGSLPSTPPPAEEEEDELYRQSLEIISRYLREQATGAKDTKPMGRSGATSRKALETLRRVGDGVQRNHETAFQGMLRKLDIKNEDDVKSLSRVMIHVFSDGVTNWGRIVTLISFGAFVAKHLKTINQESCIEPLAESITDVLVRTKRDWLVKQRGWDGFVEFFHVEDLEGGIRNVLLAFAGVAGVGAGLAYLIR
In test [7] the test system is A549. In words: Effect of viability of human A549 lung carcinoma cells at 20uM after 48h by MTS assay in presence of paclitaxel. In kind it is functional, cell-based. Summed up:
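A549 seeded in DMEM with 5% FBS the day before. Pretreated 48 h with paclitaxel serial 3-fold dilutions from 20 nM, then coincubated 48 h with paclitaxel plus compound in DMEM with 0.34% gelatin (serum-free). Viability by MTS, normalized to untreated cells.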
A general note: Formazan colour is commonly taken as a measure of viable cells.

For test [8], the system named is A549. Description: Effect on viability of human A549 lung carcinoma cells at 20 uM after 48h by MTS assay in presence of 10% fetal bovine serum. In kind it is functional, cell-based. Summed up:
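A549 seeded in DMEM with 5% FBS the day before. Medium removed and UV-C applied (start 32 mJ/cm², halved each step), then compound added in DMEM with 10% FBS. Viability by MTS at 48 h post-exposure, expressed as percent of untreated samples.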

A further test deals with Albumin (Homo sapiens, UniProt P02768). Description: Binding affinity for human serum albumin domain III.
Albumin, sequence (P02768 whole entry, the tested form may be a part): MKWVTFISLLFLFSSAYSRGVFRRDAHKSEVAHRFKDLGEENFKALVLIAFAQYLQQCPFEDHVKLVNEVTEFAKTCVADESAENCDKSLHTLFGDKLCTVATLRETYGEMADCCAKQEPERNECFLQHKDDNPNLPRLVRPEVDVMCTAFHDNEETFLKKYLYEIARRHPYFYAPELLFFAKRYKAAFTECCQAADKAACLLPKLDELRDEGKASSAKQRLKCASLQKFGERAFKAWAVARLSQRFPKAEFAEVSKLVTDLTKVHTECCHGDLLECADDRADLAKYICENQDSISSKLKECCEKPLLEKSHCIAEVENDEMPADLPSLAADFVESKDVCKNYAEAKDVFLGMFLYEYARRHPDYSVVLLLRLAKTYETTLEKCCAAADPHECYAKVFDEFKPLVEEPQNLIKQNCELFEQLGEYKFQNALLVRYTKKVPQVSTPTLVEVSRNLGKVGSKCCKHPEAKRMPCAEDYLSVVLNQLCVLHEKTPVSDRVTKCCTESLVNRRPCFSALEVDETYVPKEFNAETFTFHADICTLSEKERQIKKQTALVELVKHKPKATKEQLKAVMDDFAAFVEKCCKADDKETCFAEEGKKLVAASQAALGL

The structures appear in SMILES notation. The source made the active and inactive calls. The rule behind the calls is not given here.

T1 sequence (Q07817 whole entry): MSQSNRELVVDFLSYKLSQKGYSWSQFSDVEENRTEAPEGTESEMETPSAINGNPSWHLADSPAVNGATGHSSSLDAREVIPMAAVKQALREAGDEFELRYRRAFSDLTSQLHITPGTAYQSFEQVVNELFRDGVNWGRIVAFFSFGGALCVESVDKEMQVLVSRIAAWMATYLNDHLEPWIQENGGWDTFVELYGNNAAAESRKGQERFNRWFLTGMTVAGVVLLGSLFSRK
Apoptosis regulator Bcl-2, sequence (P10415 whole entry): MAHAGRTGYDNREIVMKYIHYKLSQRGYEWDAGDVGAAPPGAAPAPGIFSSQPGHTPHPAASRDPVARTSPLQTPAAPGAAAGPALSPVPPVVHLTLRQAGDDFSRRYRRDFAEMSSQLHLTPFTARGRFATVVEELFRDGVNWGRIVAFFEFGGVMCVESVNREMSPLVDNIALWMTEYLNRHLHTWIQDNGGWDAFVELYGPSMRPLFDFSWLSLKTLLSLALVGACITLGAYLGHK

As for `CN(C)CC[C@H](CSc1ccccc1)Nc1ccc(S(=O)(=O)NC(=O)c2ccc(N3CCC(C)(C)CC3)cc2)cc1[N+](=O)[O-]`, the Ki (usually the dissociation constant of the complex between target and ligand, obtained from inhibition or displacement) stood at 0.8 nM at Bcl-2-like protein 1 [1], 67 nM in test [2] and 360 nM at Bcl-2-like protein 1 [3]. The Kd (as a rule, a measure of binding affinity in units of concentration) was 459 nM on Bcl-2-like protein 2, above 10000 nM in test [6] and 13600 nM at Albumin. Moreover, the Activity in the test on A549 [4] turned out to be 75%. Also, at Bcl-2-like protein 1 [5], the EC50 – broadly, the concentration at which the effect is half-maximal – was determined as 5100 nM. Moreover, the result in the test on A549 [7] and in the test on A549 [8] was Active.

(Values after ChEMBL document CHEMBL1149415, “Discovery and structure-activity relationship of antagonists of B-cell lymphoma 2 family proteins with chemopotentiation activity in vitro and in vivo” (J Med Chem, 2006).)
